For 37 molecules, IC50 results are on record in ChEMBL document CHEMBL1141363, “Synthesis and evaluation of novel heterocyclic MMP inhibitors” (Bioorg Med Chem Lett, 2007).

The target of experiment [1] is T1, Interstitial collagenase (Homo sapiens, UniProt P03956).
T1 sequence (P03956 whole entry): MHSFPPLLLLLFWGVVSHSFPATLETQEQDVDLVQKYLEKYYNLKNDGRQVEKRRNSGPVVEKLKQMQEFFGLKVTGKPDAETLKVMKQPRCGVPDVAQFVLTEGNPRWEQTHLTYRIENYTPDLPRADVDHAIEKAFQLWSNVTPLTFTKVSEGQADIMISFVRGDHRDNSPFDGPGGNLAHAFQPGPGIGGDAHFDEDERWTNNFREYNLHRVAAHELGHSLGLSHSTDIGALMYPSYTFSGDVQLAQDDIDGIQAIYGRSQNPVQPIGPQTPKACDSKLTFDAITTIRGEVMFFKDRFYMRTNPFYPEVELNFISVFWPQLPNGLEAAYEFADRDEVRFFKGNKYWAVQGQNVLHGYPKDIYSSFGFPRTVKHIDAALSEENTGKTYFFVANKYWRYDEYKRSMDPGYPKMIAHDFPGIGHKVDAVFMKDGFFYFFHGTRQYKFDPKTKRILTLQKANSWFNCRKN
Kind of experiment: Inhibition of MMP1. In outline: (§1)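 Catalytic domains used at final levels of 85 nM (MMP-1), 24 nM (MMP-2), 18 nM (MMP-9) and 84 nM (MMP-12). Each enzyme was premixed with compound (serial 1:2 dilutions, 150 to 1.2) for 30 min at 37 °C. Substrate was added in 50 mM Hepes with 5 mM CaCl2 and 0.05% w/w Brij-35, pH 7.5, then incubated 30 min. Fluorescence read at ex 328/em 393 nm over 45 min, every 50 s.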

Experiment [2] has as its target Matrix metalloproteinase-9 (Homo sapiens, UniProt P14780). Kind of experiment: Inhibition of MMP9. In short, it runs like this:
as §1

The target of experiment [3] is Macrophage metalloelastase (Homo sapiens, UniProt P39900). Kind of experiment: Inhibition of MMP12. In short, it runs like this: as §1
Experiment [4] has as its target 72 kDa type IV collagenase (Homo sapiens, UniProt P08253). Kind of experiment: Inhibition of MMP2. In outline: as §1

SMILES strings stand for the structures.

By IC50 is commonly meant the midpoint of a concentration-inhibition curve. The low end stands for greater potency in that assay, the high end for weaker potency in that assay.

Chain of Macrophage metalloelastase (P39900 whole entry): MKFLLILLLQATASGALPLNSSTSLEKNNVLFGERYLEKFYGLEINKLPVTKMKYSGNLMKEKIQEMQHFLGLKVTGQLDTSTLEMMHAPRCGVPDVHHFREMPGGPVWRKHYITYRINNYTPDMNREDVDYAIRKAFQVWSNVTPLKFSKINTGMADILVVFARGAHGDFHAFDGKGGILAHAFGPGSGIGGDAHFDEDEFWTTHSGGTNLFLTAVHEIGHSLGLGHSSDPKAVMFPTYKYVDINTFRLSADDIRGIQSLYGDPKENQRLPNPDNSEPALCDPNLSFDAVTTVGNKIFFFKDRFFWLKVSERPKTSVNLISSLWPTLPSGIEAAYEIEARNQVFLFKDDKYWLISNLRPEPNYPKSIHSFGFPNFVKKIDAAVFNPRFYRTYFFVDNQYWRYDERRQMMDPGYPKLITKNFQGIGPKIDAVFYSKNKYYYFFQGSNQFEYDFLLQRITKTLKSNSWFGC
Chain of 72 kDa type IV collagenase (P08253 whole entry): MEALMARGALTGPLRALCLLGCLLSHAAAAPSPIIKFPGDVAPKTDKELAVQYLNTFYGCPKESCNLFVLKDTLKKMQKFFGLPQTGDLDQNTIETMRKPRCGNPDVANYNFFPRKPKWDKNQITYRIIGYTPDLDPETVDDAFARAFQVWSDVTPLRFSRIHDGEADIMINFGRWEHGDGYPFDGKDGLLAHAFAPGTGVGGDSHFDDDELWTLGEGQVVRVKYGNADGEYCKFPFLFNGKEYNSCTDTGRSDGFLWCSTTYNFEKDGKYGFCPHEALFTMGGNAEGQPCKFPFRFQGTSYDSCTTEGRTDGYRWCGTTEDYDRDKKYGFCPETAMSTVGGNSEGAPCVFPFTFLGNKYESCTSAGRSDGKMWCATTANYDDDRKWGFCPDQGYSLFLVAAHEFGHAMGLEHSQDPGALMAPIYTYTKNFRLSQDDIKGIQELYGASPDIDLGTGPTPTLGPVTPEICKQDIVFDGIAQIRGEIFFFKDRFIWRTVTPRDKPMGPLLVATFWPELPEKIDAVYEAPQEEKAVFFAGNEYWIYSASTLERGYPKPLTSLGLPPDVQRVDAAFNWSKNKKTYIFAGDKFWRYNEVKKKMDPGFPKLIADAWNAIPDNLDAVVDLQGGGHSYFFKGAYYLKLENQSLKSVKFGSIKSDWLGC
Chain of Matrix metalloproteinase-9 (P14780 whole entry): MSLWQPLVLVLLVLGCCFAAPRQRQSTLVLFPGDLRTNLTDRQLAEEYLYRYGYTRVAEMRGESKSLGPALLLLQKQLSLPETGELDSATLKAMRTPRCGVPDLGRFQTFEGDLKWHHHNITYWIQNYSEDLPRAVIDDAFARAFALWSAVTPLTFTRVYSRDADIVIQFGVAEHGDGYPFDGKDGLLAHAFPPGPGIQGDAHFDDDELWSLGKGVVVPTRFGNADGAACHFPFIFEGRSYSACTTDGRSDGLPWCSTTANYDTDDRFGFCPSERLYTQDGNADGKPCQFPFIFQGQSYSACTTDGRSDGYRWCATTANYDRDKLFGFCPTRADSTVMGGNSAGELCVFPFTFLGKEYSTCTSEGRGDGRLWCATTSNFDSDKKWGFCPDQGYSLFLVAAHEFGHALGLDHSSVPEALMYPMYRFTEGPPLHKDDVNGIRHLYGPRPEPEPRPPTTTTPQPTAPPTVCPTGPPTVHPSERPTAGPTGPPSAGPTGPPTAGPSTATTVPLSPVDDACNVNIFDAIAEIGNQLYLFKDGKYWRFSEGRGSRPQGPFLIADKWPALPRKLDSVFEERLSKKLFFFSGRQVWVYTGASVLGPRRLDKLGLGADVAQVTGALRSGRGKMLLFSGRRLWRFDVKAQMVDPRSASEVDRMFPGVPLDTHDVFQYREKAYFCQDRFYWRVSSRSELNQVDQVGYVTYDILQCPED

On to `O=C(OCc1cc(F)c(F)cc1F)c1cccc(=O)[nH]1`, for which the IC50 in experiment [1] turned out to be 30 µM; in experiment [2], 67 µM; in experiment [3], 56 µM; in experiment [4], 86 µM.
`O=C(OCc1ccccc1Br)c1cccc(S)n1`: the IC50 is > 150 µM in experiment [1], > 150 µM in experiment [2], > 150 µM in experiment [3] and 108 µM in experiment [4].
For the molecule `COc1ccc(COC(=O)c2cccc(S)n2)cc1`, the IC50 in experiment [1] amounted to 108 µM; in experiment [2], 95 µM; in experiment [3], 96 µM; in experiment [4], 91 µM.
On to `O=C(OCc1cc(F)cc(F)c1)c1cccc(=O)[nH]1`, for which the IC50 turned out to be 41 µM in experiment [1], 71 µM in experiment [2], 20 µM in experiment [3] and 69 µM in experiment [4].
For `O=C(OCc1c(F)cccc1F)c1cccc(=S)[nH]1`, the half-maximal inhibitory concentration (IC50) in experiment [1] amounted to 92 µM; in experiment [2] it was 101 µM; in experiment [3] it was 127 µM; in experiment [4], 66 µM.
With `O=C(OCc1cc(F)c(F)cc1F)c1cccc(=S)[nH]1`, the IC50 worked out at 124 µM in experiment [1], 105 µM in experiment [2], 106 µM in experiment [3] and 90 µM in experiment [4].
Take `O=C(OCCCCOc1ccccc1)c1cccc(S)n1`: the IC50 is 138 µM in experiment [1], 83 µM in experiment [2], 78 µM in experiment [3] and 63 µM in experiment [4].
The like results for `O=C(OCc1ccc(-c2ccccc2)cc1)c1cccc(=S)[nH]1` were, in that order, 119 µM, 150 µM, 135 µM and 110 µM.
For `O=C(OCc1cccc(-c2ccccc2)c1)c1cccc(=S)[nH]1`, the IC50 is 75 µM in experiment [1], 50 µM in experiment [2], 52 µM in experiment [3] and 42 µM in experiment [4].
For the molecule `CCCCCOC(=O)c1cccc(=O)[nH]1`, the IC50 was determined as 50 µM in experiment [1], 66 µM in experiment [2], 68 µM in experiment [3] and 103 µM in experiment [4].
`O=C(OCc1c(F)cc(F)cc1F)c1cccc(=O)[nH]1`: the IC50 in experiment [1] was found to be 16 µM; in experiment [2], 33 µM; in experiment [3], 31 µM; in experiment [4], 39 µM.
As for `O=C(OC1CCCCC1)c1cccc(=O)[nH]1`, the IC50 was determined as 32 µM in experiment [1], 94 µM in experiment [2], 71 µM in experiment [3] and 101 µM in experiment [4].
As to `C1=C(n2cc(C3=NCCO3)nn2)CCCC1`, the IC50 in experiment [1], in experiment [2], in experiment [3] and in experiment [4] was > 150 µM in each case.
With `O=C(OCc1ccc(F)cc1)c1cccc(S)n1`, the IC50 in experiment [1] was found to be 120 µM; in experiment [2], 120 µM; in experiment [3], 112 µM; in experiment [4] it was 108 µM.
For `Cc1ccc(COC(=O)c2cccc(=O)[nH]2)cc1`, the IC50 in experiment [1] was 65 µM; in experiment [2], 68 µM; in experiment [3], 69 µM; in experiment [4], 73 µM.
Consider `O=C(Oc1ccc2ccccc2c1)c1cccc(=O)[nH]1`, for which the IC50 in experiment [1] turned out to be 75 µM; in experiment [2], 103 µM; in experiment [3], 97 µM; in experiment [4], 125 µM.
On to `O=C(OCc1cccc(-c2ccccc2)c1)c1cccc(=O)[nH]1`, for which the IC50 in experiment [1] was 42 µM; in experiment [2], > 150 µM; in experiment [3] it was 99 µM; in experiment [4] it was 33 µM.
As to `O=C(OCc1cccc(Oc2ccccc2)c1)c1cccc(S)n1`, the IC50 in experiment [1] was 78 µM; in experiment [2], 75 µM; in experiment [3] it was 71 µM; in experiment [4] it was 46 µM.
Turning to `O=C(Oc1ccc2ccccc2c1)c1cccc(S)n1`, the IC50 in experiment [1] turned out to be 99 µM; in experiment [2], 119 µM; in experiment [3], 101 µM; in experiment [4], 100 µM.
The like results for `c1ccc(Cn2nnc(Cc3cccnc3)n2)cc1` were, in that order, > 150 µM, > 150 µM, > 150 µM and > 150 µM.
On to `O=C(Oc1ccsc1)c1cccc(S)n1`, for which the IC50 in experiment [1] amounted to 108 µM; in experiment [2] it was 90 µM; in experiment [3], 93 µM; in experiment [4], 77 µM.
For the molecule `O=C(OCCc1ccccc1)c1cccc(=S)[nH]1`, the IC50 in experiment [1] was 120 µM; in experiment [2] it was 107 µM; in experiment [3] it was 117 µM; in experiment [4], 119 µM.
Regarding `Cc1cccc(COC(=O)c2cccc(S)n2)c1`, the IC50 was > 150 µM in experiment [1], 7 µM in experiment [2], 70 µM in experiment [3] and 7 µM in experiment [4].
On to `O=C(OCc1cc(F)ccc1F)c1cccc(=O)[nH]1`, for which the IC50 in experiment [1] worked out at 70 µM; in experiment [2], 85 µM; in experiment [3] it was 100 µM; in experiment [4], 70 µM.
On to `C(=C\c1ccccc1)/Cn1cc(C2=NCCO2)nn1`, for which the half-inhibitory concentration (IC50) in experiment [1] was > 150 µM; in experiment [2] it was > 150 µM; in experiment [3], 61 µM; in experiment [4] it was 149 µM.
As for `c1ccc(Cn2cc(C3=NCCO3)nn2)cc1`, the half-inhibitory concentration (IC50) in experiment [1], in experiment [2], in experiment [3] and in experiment [4] was > 150 µM each time.
Regarding `c1cncc(Cc2nnn[nH]2)c1`, the IC50 in experiment [1] is > 150 µM; in experiment [2], > 150 µM; in experiment [3], > 150 µM; in experiment [4] it was 48 µM.
On to `CC#CCOC(=O)c1cccc(=O)[nH]1`, for which the IC50 amounted to 50 µM in experiment [1], 68 µM in experiment [2], 71 µM in experiment [3] and 70 µM in experiment [4].
In the case of `O=C(OCc1cccc(Br)c1)c1cccc(=O)[nH]1`, the IC50 in experiment [1] was 22 µM; in experiment [2], 67 µM; in experiment [3] it was 31 µM; in experiment [4] it was 68 µM.
The like results for `O=C(Oc1cccc2ccccc12)c1cccc(=O)[nH]1` were, in that order, 115 µM, 109 µM, 111 µM and 109 µM.
Turning to `O=C(OCc1ccccc1Br)c1cccc(=O)[nH]1`, the IC50 in experiment [1] turned out to be 19 µM; in experiment [2] it was 59 µM; in experiment [3] it was 44 µM; in experiment [4], 57 µM.
For `O=C(OC1CCC1)c1cccc(=O)[nH]1`, the IC50 in experiment [1] stood at 25 µM; in experiment [2], 62 µM; in experiment [3], 51 µM; in experiment [4], 66 µM.
On to `CCCCCCCn1cc(C2=NCCO2)nn1`, for which the IC50 in experiment [1], in experiment [2], in experiment [3] and in experiment [4] was > 150 µM in each case.
In the case of `O=C(OCc1ccc2c(c1)OCO2)c1cccc(=O)[nH]1`, the IC50 in experiment [1] was found to be 128 µM; in experiment [2], 114 µM; in experiment [3] it was 105 µM; in experiment [4] it was 107 µM.
For the molecule `c1ccc(CCCn2nnc(Cc3cccnc3)n2)cc1`, the IC50 in experiment [1], in experiment [2], in experiment [3] and in experiment [4] was > 150 µM each time.
Turning to `O=C(Oc1cccc2ccccc12)c1cccc(=S)[nH]1`, the IC50 is > 150 µM in experiment [1], > 150 µM in experiment [2], > 150 µM in experiment [3] and 98 µM in experiment [4].
Regarding `O=C(OCc1cccc(C(F)(F)F)c1)c1cccc(=S)[nH]1`, the IC50 in experiment [1] amounted to 134 µM; in experiment [2] it was 126 µM; in experiment [3], 134 µM; in experiment [4] it was 110 µM.
